Converted amounts (≈) assume the structure as drawn. The source made the active and inactive calls. The calls are words filed in the database; no cut-off is given here.
Assays:
Klebsiella pneumoniae = assay: Antibacterial activity against ESBL positive Klebsiella pneumoniae ATCC 700603 after 24 hrs by resazurin dye based microdilution assay; format: functional; details: Klebsiella pneumoniae, 700603, 24 h
How it was run: (§1)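 MIC taken as the lowest concentration giving visible inhibition and/or by resazurin (1 mg/mL). Gentamicin was the control. Run in duplicate, repeated at least three times.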

Leishmania panamensis = assay: Antileshmanial activity against EpiR/GFP fused Leishmania panamensis MHOM/CO/87/UA140 intracellular amastigotes infected in human […] cells after 72 hrs by flow cytometric method; format: functional, cell-based; details: MHOM/CO/87/UA140, 72 h
How it was run: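 PMA-treated U-937 cells (3 × 10^5 cells/mL) infected with stationary-phase GFP L. panamensis promastigotes (15:1), 3 h at 34 °C, then washed. After 24 h, compounds added at 50, 12.5, 3.125 and 0.78 µg/mL for 72 h at 37 °C. EC50 by Probit; triplicate, two experiments.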

CCRF-CEM = assay: Growth inhibition of human CCRF-CEM cells at 10 uM incubated for 48 hrs by sulforhodamine B assay; format: functional, cell-based
How it was run: (§2)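 NCI 60-cell-line screen at a single 10 µM dose. Cells in RPMI-1640 with 5% FBS and 2 mM L-glutamine, pre-incubated 24 h, then treated for 48 h at 37 °C. TCA fixation, sulforhodamine B staining, absorbance at 515 nm. Percentage growth calculated against time-zero and untreated controls.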

HL-60(TB) = assay: Growth inhibition of human HL-60(TB) cells at 10 uM incubated for 48 hrs by sulforhodamine B assay; format: functional, cell-based
How it was run: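 NCI 60-line single-dose screen at 10 μM, 48 h. Cells in RPMI-1640 with 5% FBS and 2 mM L-glutamine at 37 °C, 5% CO2. Growth measured by TCA fixation and SRB staining (515 nm), relative to time-zero and untreated control wells.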

K562 = assay: Growth inhibition of human K562 cells at 10 uM incubated for 48 hrs by sulforhodamine B assay; format: functional, cell-based
How it was run: (§3)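 NCI 60-line panel, single 10 μM dose. Cells were grown in RPMI-1640 with 5% FBS and 2 mM L-glutamine and pre-incubated 24 h before compound addition (DMSO stock). Exposure was 48 h at 37 °C, 5% CO2. Cells were fixed with cold TCA (10% final), stained with 0.4% SRB, bound dye dissolved in 10 mM Tris base, A515 read. Growth was taken relative to time-zero and untreated control plates.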

SR = assay: Growth inhibition of human SR cells at 10 uM incubated for 48 hrs by sulforhodamine B assay; format: functional, cell-based
How it was run: (§4)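 NCI-60 single-dose screen at 10 µM for 48 h. Cells were grown in RPMI-1640 with 5% FBS and 2 mM L-glutamine and preincubated 24 h before compound. Time-zero plates were TCA-fixed at compound addition. After exposure, cells were TCA-fixed, stained with SRB and read at 515 nm. Percentage growth was calculated against time-zero and untreated-control absorbances.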

NCI-H226 = assay: Growth inhibition of human NCI-H226 cells at 10 uM incubated for 48 hrs by sulforhodamine B assay; format: functional, cell-based; how it was run: as §3
COLO 205 = assay: Growth inhibition of human COLO205 cells at 10 uM incubated for 48 hrs by sulforhodamine B assay; format: functional, cell-based; how it was run: as §2
HCC 2998 = assay: Growth inhibition of human HCC2998 cells at 10 uM incubated for 48 hrs by sulforhodamine B assay; format: functional, cell-based; how it was run: as §2
SW-620 = assay: Growth inhibition of human SW620 cells at 10 uM incubated for 48 hrs by sulforhodamine B assay; format: functional, cell-based; how it was run: as §4
SF-539 = assay: Growth inhibition of human SF539 cells at 10 uM incubated for 48 hrs by sulforhodamine B assay; format: functional, cell-based; how it was run: as §3
Malme-3M = assay: Growth inhibition of human MALME-3M cells at 10 uM incubated for 48 hrs by sulforhodamine B assay; format: functional, cell-based; how it was run: as §3
M14 = assay: Growth inhibition of human M14 cells at 10 uM incubated for 48 hrs by sulforhodamine B assay; format: functional, cell-based; how it was run: as §3
MDA-MB-435 = assay: Growth inhibition of human MDA-MB-435 cells at 10 uM incubated for 48 hrs by sulforhodamine B assay; format: functional, cell-based; how it was run: as §3
UACC-257 = assay: Growth inhibition of human UACC257 cells at 10 uM incubated for 48 hrs by sulforhodamine B assay; format: functional, cell-based; how it was run: as §4
UACC-62 = assay: Growth inhibition of human UACC62 cells at 10 uM incubated for 48 hrs by sulforhodamine B assay; format: functional, cell-based; how it was run: as §4
OVCAR-3 = assay: Growth inhibition of human OVCAR3 cells at 10 uM incubated for 48 hrs by sulforhodamine B assay; format: functional, cell-based; how it was run: as §3
OVCAR-4 = assay: Growth inhibition of human OVCAR4 cells at 10 uM incubated for 48 hrs by sulforhodamine B assay; format: functional, cell-based; how it was run: as §3
OVCAR-5 = assay: Growth inhibition of human OVCAR5 cells at 10 uM incubated for 48 hrs by sulforhodamine B assay; format: functional, cell-based; how it was run: as §3
UO-31 = assay: Growth inhibition of human UO31 cells at 10 uM incubated for 48 hrs by sulforhodamine B assay; format: functional, cell-based; how it was run: as §4
PC-3 = assay: Growth inhibition of human PC3 cells at 10 uM incubated for 48 hrs by sulforhodamine B assay; format: functional, cell-based; how it was run: as §3
MCF7 = assay: Growth inhibition of human MCF7 cells at 10 uM incubated for 48 hrs by sulforhodamine B assay; format: functional, cell-based; how it was run: as §3
Hs-578T = assay: Growth inhibition of human Hs578T cells at 10 uM incubated for 48 hrs by sulforhodamine B assay; format: functional, cell-based; how it was run: as §3
MDA-MB-468 = assay: Growth inhibition of human MDA-MB-468 cells at 10 uM incubated for 48 hrs by sulforhodamine B assay; format: functional, cell-based; how it was run: as §3
Candida albicans [1] = assay: Growth inhibition of Candida albicans ATCC 10231 at 125 ug/ml incubated for 48 hrs under dark condition by broth microdilution method relative to control; format: functional; details: ATCC 10231, 48 h, read-out: GI
How it was run: (§5)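 CLSI M27-A3 broth microdilution in RPMI-1640, DMSO ≤1%. Inoculum 1-5 × 10^3 CFU/mL. Incubated 48 h at 30 °C, dark. % inhibition = 100 − (OD405 test − sterility control)/(OD405 growth control − sterility control), with growth and sterility control wells. Triplicate.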

Candida albicans [2] = assay: Growth inhibition of Candida albicans ATCC 10231 at 62.5 ug/ml incubated for 48 hrs under dark condition by broth microdilution method relative to control; format: functional; details: ATCC 10231, 48 h, read-out: GI; how it was run: as §5
Cryptococcus neoformans = assay: Growth inhibition of Cryptococcus neoformans ATCC 32264 at 15.62 ug/ml incubated for 48 hrs under dark condition by broth microdilution method relative to control; format: functional; details: ATCC 32264, 48 h, read-out: GI; how it was run: as §5
Staphylococcus aureus = assay: Antibacterial activity against methicillin-sensitive Staphylococcus aureus ATCC 25923 after 24 hrs by resazurin dye based microdilution assay; format: functional; details: ATCC 25923, 24 h; how it was run: as §1
Pseudomonas aeruginosa = assay: Antibacterial activity against Pseudomonas aeruginosa ATCC 27853 after 24 hrs by resazurin dye based microdilution assay; format: functional; details: ATCC 27853, 24 h; how it was run: as §1
Neisseria gonorrhoeae = assay: Antibacterial activity against beta lactamase positive Neisseria gonorrhoeae ATCC 31426 by oxidase test; format: functional
How it was run: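 Agar dilution MIC on GC agar with 1% isovitalex containing increasing compound concentrations. Plates inoculated with about 1×10^4 CFU (5 µL). MIC is the lowest concentration that inhibited growth, with growth confirmed by oxidase test. Run in duplicate, repeated at least three times.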

Row | SMILES | MIC (Klebsiella pneumoniae) [mg/L] | EC50 (Leishmania panamensis) [mg/L] | growth inhibition (GI) (CCRF-CEM) | growth inhibition (GI) (HL-60(TB)) | growth inhibition (GI) (K562) | growth inhibition (GI) (SR) | growth inhibition (GI) (NCI-H226) | growth inhibition (GI) (COLO 205) | growth inhibition (GI) (HCC 2998) | growth inhibition (GI) (SW-620) | growth inhibition (GI) (SF-539) | growth inhibition (GI) (Malme-3M) | growth inhibition (GI) (M14) | growth inhibition (GI) (MDA-MB-435) | growth inhibition (GI) (UACC-257) | growth inhibition (GI) (UACC-62) | growth inhibition (GI) (OVCAR-3) | growth inhibition (GI) (OVCAR-4) | growth inhibition (GI) (OVCAR-5) | growth inhibition (GI) (UO-31) | also measured
1 | COc1cc(C(=O)/C=C/c2cccc(Nc3ccnc4cc(Cl)ccc34)c2)cc(OC)c1OC | > 1000 | 5.92 (≈ 12.5 µM) | Active | Active | Active | Active | Active | Active | Active | Active | Active | Active | Active | Active | Active | Active | Active | Active | Active | Active | growth inhibition (GI) (PC-3): Active; growth inhibition (GI) (MCF7): Active; growth inhibition (GI) (Hs-578T): Active; growth inhibition (GI) (MDA-MB-468): Active; inhibition of growth at 125 µg/mL (Candida albicans [1]): 10.7%; inhibition of growth at 62.5 µg/mL (Candida albicans [2]): 7.6%; inhibition of growth at 15.62 µg/mL (Cryptococcus neoformans): 0%; MIC (Staphylococcus aureus): > 1000 mg/L; MIC (Pseudomonas aeruginosa): > 1000 mg/L; MIC (Neisseria gonorrhoeae): > 1000 mg/L
2 | Clc1ccc(C2=NN(c3ccccc3)C(c3cccc(Nc4ccnc5cc(Cl)ccc45)c3)C2)cc1 (stereo not given) | > 1000 | 11.7 (≈ 22.9 µM) | inactive | inactive | inactive | inactive | inactive | inactive | inactive | inactive | inactive | inactive | inactive | inactive | inactive | inactive | inactive | inactive | inactive | inactive | growth inhibition (GI) (PC-3): inactive; growth inhibition (GI) (MCF7): inactive; growth inhibition (GI) (Hs-578T): inactive; growth inhibition (GI) (MDA-MB-468): inactive; inhibition of growth at 125 µg/mL (Candida albicans [1]): 8.35%; inhibition of growth at 62.5 µg/mL (Candida albicans [2]): 7.77%; inhibition of growth at 15.62 µg/mL (Cryptococcus neoformans): 0%; MIC (Staphylococcus aureus): > 1000 mg/L; MIC (Pseudomonas aeruginosa): > 1000 mg/L; MIC (Neisseria gonorrhoeae): > 1000 mg/L
3 | COc1cc(C2=NN(c3ccc(Cl)cc3)C(c3cccc(Nc4ccnc5cc(Cl)ccc45)c3)C2)cc(OC)c1OC (stereo not given) | > 1000 | 21.3 (≈ 35.5 µM) | inactive | inactive | inactive | inactive | inactive | inactive | inactive | inactive | inactive | inactive | inactive | inactive | inactive | inactive | inactive | inactive | inactive | inactive | growth inhibition (GI) (PC-3): inactive; growth inhibition (GI) (MCF7): inactive; growth inhibition (GI) (Hs-578T): inactive; growth inhibition (GI) (MDA-MB-468): inactive; inhibition of growth at 125 µg/mL (Candida albicans [1]): 16.7%; inhibition of growth at 62.5 µg/mL (Candida albicans [2]): 12.2%; inhibition of growth at 15.62 µg/mL (Cryptococcus neoformans): 12.2%; MIC (Staphylococcus aureus): > 1000 mg/L; MIC (Pseudomonas aeruginosa): > 1000 mg/L; MIC (Neisseria gonorrhoeae): > 1000 mg/L
